Shown are actives, neighbours in structure and some others; about 2.3% of the full set was active somewhere.
CHT inh: inhibitors of human choline transporter CHT | Q9GZV3 | CHT-expressing cells, membrane potential dye, choline response; active compounds read low | B-score at 10 µM | 310,000 tested, 0.86% active;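 active means B-score over 3 SD under the library average, and starting fluorescence ratio not unusually high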;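 further: choline stimulus applied at its EC90 after an EC20 pre-addition; B-score computed on integrated fluorescence ratio after choline addition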
Target sequence (Q9GZV3 whole entry, looked up): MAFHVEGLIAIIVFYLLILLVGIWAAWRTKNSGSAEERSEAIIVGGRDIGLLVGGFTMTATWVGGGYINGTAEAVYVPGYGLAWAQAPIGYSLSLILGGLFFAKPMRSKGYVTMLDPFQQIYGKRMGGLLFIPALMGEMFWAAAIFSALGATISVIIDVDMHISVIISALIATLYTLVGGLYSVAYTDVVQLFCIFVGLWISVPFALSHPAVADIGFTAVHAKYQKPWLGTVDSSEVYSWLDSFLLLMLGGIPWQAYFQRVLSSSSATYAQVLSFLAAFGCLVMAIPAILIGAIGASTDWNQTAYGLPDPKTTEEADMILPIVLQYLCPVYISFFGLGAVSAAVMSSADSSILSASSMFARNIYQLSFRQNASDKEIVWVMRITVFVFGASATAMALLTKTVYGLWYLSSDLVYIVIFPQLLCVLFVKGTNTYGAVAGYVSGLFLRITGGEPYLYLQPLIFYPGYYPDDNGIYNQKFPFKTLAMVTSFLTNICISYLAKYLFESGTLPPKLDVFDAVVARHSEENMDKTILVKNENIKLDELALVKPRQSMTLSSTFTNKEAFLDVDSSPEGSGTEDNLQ
pCIP destab: lowers stability of the mouse p/CIP coactivator protein; decrease of EGFP signal, % at 10 µM; Q05BA5; F442A p/CIP-EGFP cells, EGFP fluorescence, 16 h; 290,000 tested, 0.01% active;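 active means EGFP signal decrease of at least 30% at 10 µM or well 3 SD below plate mean, unless failing retest; inactive means the rest, including hits failing retest or dose response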
CHT PAM: allosteric activators of human choline transporter CHT; Q9GZV3; CHT-expressing cells, membrane potential dye, choline EC20; active compounds read high; LV-AA mutant CHT in HEK293 cells; B-score at 10 µM; 310,000 tested, 0.49% active; AID 488977;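 active means initial fluorescence not abnormally high and integrated response B-score, plate-corrected, over 3 SD above library mean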
Pemphigus Ab inh: blocks pemphigus antibody binding to human desmoglein-3; DSG3-coupled beads, scFv-anti-DSG3-GFP binding, flow cytometry; active compounds read low; binding (percent of control), % at 10 µM; 310,000 tested, 0.48% active;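 active means binding more than 3 SD below its plate's average and above zero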;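 further: hits lower antibody fragment binding to DSG3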
GPR7 antagonist: blocks human GPR7 receptor signaling; AID 1861; 290,000 tested, 1.1% active; inhibition, % at 4.4 µM; GPR7-expressing cells, fluorescence antagonist assay; in the data active means inhibition above about 16%, passing the limit was not always enough;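 further: cells stimulated with the agonist NPW; 0% = agonist with vehicle and 100% = vehicle without agonist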
T cell modulator: modulates CD8 T cell binding to vesicles; 2C CD8+ T cell-vesicle binding, flow cytometry; active compounds read low; response (vesicle binding), % at 7 µM; 330,000 tested, 0.068% active;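 active means response, share of CD8 T cells binding vesicles, and their 90th percentile fluorescence all below set limits, cut at about 80% in these data, passing the limit was not always enough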;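 further: values below 100% mean blocked vesicle binding to the CD8+ T cells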
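Material: 2C TCR transgenic mouse naive CD8+ T cells, MACS-purified. Also added: QL9-charged Drosophila Ld/ICAM-1/B7-1 vesicles. Timing: binding 1.5 h at 37 °C. Measured by: high-throughput flow cytometry with anti-B7-1 and anti-CD8 staining. Read-out: percent CD8+ FL2 mean versus row control. Controls: Unloaded micro-vesicles (low), QL9 vesicles with 0.7% DMSO (high).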
CHT activ conf: confirmation of human choline transporter (CHT) activators | shares compounds with CHT PAM | CHT-expressing cells, membrane potential dye fluorescence (FDSS); % of choline EC20–EC90 response window; HEK293 expressing CHT LV-AA mutant; choline added at its EC20 | activation, % at 10 µM | 2,500 tested, 91% active;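 active means primary screen active, with duplicate mean activation above negative control mean plus 3 SD, cut at about 11% in these data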
HEK293 MP dye: counter-screen for CHT activators: effect in parental HEK293 cells. shares compounds with CHT PAM. membrane potential dye fluorescence (FDSS); measured after EC20 choline addition. ratio readout change at 10 µM, hits read low. 2,500 tested, 62% active. AID 623908;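 active means duplicate-averaged ratio beyond 3 SD from buffer wells, up or down, though filed actives are nearly all decreases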
Numbers without * were called inactive; i = inactive; x = no result shown.

SMILES	CHT inh	pCIP destab	CHT PAM	Pemphigus Ab inh	GPR7 antagonist	T cell modulator	CHT activ conf	HEK293 MP dye
Cn1c(=O)c2c(nc(OC3CCCC3)n2C)n(C)c1=O	x	x	x	93	x	x	x	x
CCCC(c1nnnn1CS(=O)(=O)c1ccc(C)cc1)N1CCN(c2ccccc2)CC1 (centres undefined)	i	-2	7*	98	2	948	14*	i
Cc1sc2ncnc(N3CCC(C(=O)Nc4ccc(Br)cc4Br)CC3)c2c1C	i	x	i	110	x	473	x	x
Cn1c(N)c(C(=O)COC(=O)c2ccc(Cl)nc2)c(=O)n(C)c1=O	i	-9	7.5*	103	-8	750	22*	-31*
C=CC(=O)Nc1sc2c(c1C(N)=O)CCCC2	i	x	i	102	x	432	x	x
COC(=O)CCS(=O)(=O)c1nc(-c2ccccc2)cc(C(F)(F)F)n1	i	-5	i	x	15	488	x	x
COc1ccc(C(=O)C(CCC(CNC(C)(C)C)C(=O)c2ccc(OC)cc2)CNC(C)(C)C)cc1 (centres undefined)	i	7	6.6*	91	79*	i	28*	i
CCn1cc(C(=O)O)c(=O)c2cc(F)c(N3CCNCC3)cc21	i	-2	14*	115	1	420	39*	-42*
CSc1ncnc2c1ncn2CCCNc1ccc(C)c(C)c1	x	x	x	111	x	x	x	x
O=C(/C=C/c1cccs1)NNC(=O)c1cccc([N+](=O)[O-])c1	x	x	x	139	x	435	x	x
CN(C)CC1CCCCC1C1(O)c2ccccc2CSc2sccc21 (centres undefined)	i	-4	i	x	13	518	13*	i
CC1(C(=O)N2CCC(CC3CC(c4cccc(Br)c4)=NO3)(C(=O)NCC3CCCCC3)CC2)CC1 (centres undefined)	i	-16	i	101	17	588	x	x
CCOC(=O)/C(C#N)=C/c1c(N2CCN(C)CC2)nc2c(C)cccn2c1=O	i	-4	i	94	-18	156	46*	-48*
CCOCCCn1c(SCC(=O)NC2CCCCC2)nc2ccccc2c1=O	x	x	x	98	x	x	x	x
NC(=O)CCC(C(=O)O)N1C(=O)C2C3CCC(C3)C2C1=O (centres undefined)	x	x	x	98	x	x	x	x
CCC(CC)COC(=O)C(C#N)c1nc2ccccc2nc1N1CCN(CC)CC1 (centres undefined)	i	-7	i	104	4	334	32*	-37*
Cc1cc(C)n2nc(C(=O)Nc3ccc(S(=O)(=O)N(C)C)cc3)nc2n1	i	-2	8.2*	102	-11	259	60*	-56*
Nc1cnnc(N/N=C\c2ccccc2)c1Cl	i	x	6.4*	115	x	487	57*	-54*
CCN(CC)S(=O)(=O)c1ccc2nc(CCl)[nH]c2c1	i	-13	i	98	-2	252	x	x
O=C(NCc1ccccc1)C(c1ccc(F)cc1)N(Cc1ccco1)C(=O)c1ccccn1 (centres undefined)	i	-4	i	x	7	412	x	x
CCN1CCc2c(sc(NC(=O)Cc3ccccc3)c2C(=O)OC)C1	i	0	i	104	-4	380	x	x
O=C(Nc1ccccc1Oc1ccccc1)c1cnccn1	i	-3	i	96	-10	287	x	x
COc1ccc(C(=O)c2cc([N+](=O)[O-])ccc2N2CCCC2)cc1	i	-8	i	101	-7	263	x	x
Cc1nn2c(NCCCN(C)C)c3c(nc2c1-c1ccccc1)CCC3	i	-2	8.2*	99	0	434	45*	-57*
CCOc1ccc(C(=O)C[n+]2cccc3cc(C)ccc32)cc1	i	-2	i	194	2	395	x	x
SMILES	CHT inh	pCIP destab	CHT PAM	Pemphigus Ab inh	GPR7 antagonist	T cell modulator	CHT activ conf	HEK293 MP dye
COc1ccc(CN2C(=O)C(CC(=O)NCc3cccs3)CC(C(=O)N(C(C)C)C(C)C)=C2C)cc1 (centres undefined)	x	x	x	103	x	x	x	x
CCc1ccc(-c2csc3[n+]2CCN3C(C)=O)cc1	i	-4	i	101	5	237	41*	i
C=CCn1c(SCC(=O)O)nnc1-c1cccc(Cl)c1	i	-4	6.6*	x	-15	411	-1	i
Cc1cc(NCCOCCO)n2c(nc3ccccc32)c1C#N	i	-6	i	100	-10	178	51*	-59*
CCn1cc(/C=N/NC(=O)c2cc3c(ccc4ccccc43)o2)c2ccccc21	i	-4	i	95	5	782	x	x
O=C(CN1c2cccc3cccc(c23)S1(=O)=O)NCc1ccccc1Cl	x	x	x	95	x	x	x	x
Cc1cnc(C2OCCO2)c2cccc([N+](=O)[O-])c12	x	x	x	107	x	x	x	x
O=C(NCC(c1ccco1)N1CCc2ccccc21)c1cccc([N+](=O)[O-])c1 (centres undefined)	i	x	i	105	x	194	23*	i
O=C(Nc1ccccc1C(=O)NCCN1CCOCC1)c1cccc([N+](=O)[O-])c1	i	-12	i	x	-5	256	58*	-57*
CN(C)c1cc[n+](CC(=O)Nc2ccc([N+](=O)[O-])cc2Cl)cc1	i	8	6.5*	110	-2	375	5	-33*
Cc1ccc(C(=O)C[n+]2cccc3cc(C)ccc32)cc1	i	-1	i	205	-18	150	38*	-35*
Oc1nc(-c2ccc(Cl)cc2)n2ccncc12	i	-1	i	99	-2	287	x	x
CCCc1nc2c(C)cc(C)cc2c(N)c1CC	i	-1	7.1*	103	2	361	44*	-38*
CCc1cccc(OCCn2nc(C(=O)O)c3ccccc3c2=O)c1	i	0	i	101	-1	251	30*	i
O=S(=O)(c1ccc(F)c(F)c1)N1CCCCCCC1	x	x	x	94	x	x	x	x
COc1ccc(-c2cc(C3CCN(c4cc(Cl)nc(N)n4)CC3)[nH]n2)cc1	i	-9	i	113	7	246	x	x

Screening results (PubChem BioAssay)
